According to ChEMBL document CHEMBL1649373, “Candimine-induced cell death of the amitochondriate parasite Trichomonas vaginalis” (2010):
Active and inactive are the calls of the source. No cut-off for these calls is given here.

Tests used:
[1] = tested on: Trichomonas vaginalis; assay: Induction of striking morphological alteration in Trichomonas vaginalis TV-VP60 assessed as hydrogenosomes on autophagic vacuoles at 250 uM after 24 hrs by transmission electron microscopic analysis; format: functional, organism-based
[2] = tested on: Trichomonas vaginalis; assay: Induction of striking morphological alteration in Trichomonas vaginalis TV-VP60 assessed as loss of original shape of parasites with some fissures on the surface at 250 uM by scanning electron microscopic analysis; format: functional, organism-based; conditions: TDE = time-dependent effect
Summary of the method: (§1)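 Surface morphology of TV-VP60 trophozoites exposed to 250 µM for 6 h and 24 h was examined by scanning electron microscopy.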

[3] = tested on: Trichomonas vaginalis; assay: Growth inhibition of Trichomonas vaginalis TV-VP60 at 250 uM using initial inoculum of 1.0 x 10^5 trophozoites/mL; format: functional, organism-based
Summary of the method: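 Kinetic growth curve of TV-VP60 trophozoites with 250 µM present, starting from initial inocula of 1.0 × 10^5 or 5.0 × 10^4 trophozoites/mL. Untreated parasites served as control.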

[4] = tested on: Trichomonas vaginalis; assay: Cell cycle arrest in Trichomonas vaginalis TV-VP60 assessed as accumulation at S phase at 250 uM after 24 hrs using Annexin V FITC and propidium iodide staining by flow cytometry relative to control; format: functional
Summary of the method: (§2)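 TV-VP60 trophozoites (fresh clinical isolate) exposed to 250 µM for 6 h or 24 h; cell-cycle distribution measured by flow cytometry and compared with untreated trophozoites.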

[5] = tested on: Trichomonas vaginalis; assay: Induction of striking morphological alteration in Trichomonas vaginalis TV-VP60 assessed as formation of multinucleated cells at 250 uM after 24 hrs by transmission electron microscopic analysis; format: functional, organism-based
[6] = tested on: Trichomonas vaginalis; assay: Effect on alteration in size of trophozoites in Trichomonas vaginalis TV-VP60 at 250 uM after 6 to 24 hrs by flow cytometry; format: functional, organism-based
Summary of the method: (§3)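 TV-VP60 trophozoites exposed to 250 µM for 6 h and 24 h. Cell size and granularity were read by flow cytometry, with granularity taken as the vacuolization rate.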

[7] = tested on: Trichomonas vaginalis; assay: Induction of phosphatidylserine exposure in Trichomonas vaginalis TV-VP60 at 250 uM after 6 to 24 hrs by Annexin V-FITC staining; format: functional, organism-based
[8] = tested on: Trichomonas vaginalis; assay: Induction of striking morphological alteration in Trichomonas vaginalis TV-VP60 assessed as effect on endoplasmic reticulum at 250 uM after 6 hrs by transmission electron microscopic analysis; format: functional, organism-based
[9] = tested on: Trichomonas vaginalis; assay: Induction of striking morphological alteration in Trichomonas vaginalis TV-VP60 assessed as change in shape of hydrogenosomes at 250 uM after 6 to 24 hrs by transmission electron microscopic analysis; format: functional, organism-based
[10] = tested on: Trichomonas vaginalis; assay: Induction of apoptosis in Trichomonas vaginalis TV-VP60 assessed as formation of apoptotic bodies at 250 uM after 6 to 24 hrs by flow cytometry; format: functional, organism-based
[11] = tested on: Trichomonas vaginalis; assay: Induction of striking morphological alteration in Trichomonas vaginalis TV-VP60 assessed as degenerated cytoplasm matrix at 250 uM after 24 hrs by transmission electron microscopic analysis; format: functional, organism-based
[12] = tested on: Trichomonas vaginalis; assay: Induction of striking morphological alteration in Trichomonas vaginalis TV-VP60 assessed as loss of original shape of parasites with some fissures on the surface at 250 uM after 24 hrs by scanning electron microscopic analysis; format: functional, organism-based; summary of the method: as §1
[13] = tested on: Trichomonas vaginalis; assay: Induction of striking morphological alteration in Trichomonas vaginalis TV-VP60 assessed as elongated nucleus at 250 uM after 24 hrs by transmission electron microscopic analysis; format: functional, organism-based
[14] = tested on: Trichomonas vaginalis; assay: Cell cycle arrest in Trichomonas vaginalis TV-VP60 assessed as accumulation at G2 phase at 250 uM after 6 hrs using Annexin V FITC and propidium iodide staining by flow cytometry relative to control; format: functional; summary of the method: as §2
[15] = tested on: Trichomonas vaginalis; assay: Induction of striking morphological alteration in Trichomonas vaginalis TV-VP60 assessed as effect on golgi apparatus at 250 uM after 6 hrs by transmission electron microscopic analysis; format: functional, organism-based
[16] = tested on: Trichomonas vaginalis; assay: Growth inhibition of Trichomonas vaginalis TV-VP60 at 250 uM treated followed by washout measured after 12 hrs growth period; format: functional, organism-based
Summary of the method: (§4)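 TV-VP60 trophozoites treated with 250 µM for 12 or 24 h, centrifuged, and the pellet reinoculated into fresh medium without alkaloid. Growth was then followed as a kinetic curve. Untreated trophozoites went through the same procedure for comparison.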

[17] = tested on: Trichomonas vaginalis; assay: Induction of striking morphological alteration in Trichomonas vaginalis TV-VP60 assessed as large peripheral vacuoles between plasma membrane and cytoplasm at 250 uM after 24 hrs by transmission electron microscopic analysis; format: functional, organism-based
[18] = tested on: Trichomonas vaginalis; assay: Induction of striking morphological alteration in Trichomonas vaginalis TV-VP60 assessed as change in size of hydrogenosomes at 250 uM after 6 to 24 hrs by transmission electron microscopic analysis; format: functional, organism-based
[19] = tested on: Trichomonas vaginalis; assay: Growth inhibition of Trichomonas vaginalis TV-VP60 at 250 uM using initial inoculum of 5 x 10^5 trophozoites/mL; format: functional, organism-based
[20] = tested on: Trichomonas vaginalis; assay: Induction of striking morphological alteration in Trichomonas vaginalis TV-VP60 assessed as pseudocysts at flagella internalization stage at 5 uM after 24 hrs by scanning electron microscopic analysis; format: functional, organism-based
[21] = tested on: Trichomonas vaginalis; assay: Cell cycle arrest in Trichomonas vaginalis TV-VP60 assessed as accumulation at S phase at 250 uM after 6 hrs using Annexin V FITC and propidium iodide staining by flow cytometry relative to control; format: functional; summary of the method: as §2
[22] = tested on: Trichomonas vaginalis; assay: Cell cycle arrest in Trichomonas vaginalis TV-VP60 assessed as accumulation at G2 phase at 250 uM after 24 hrs using Annexin V FITC and propidium iodide staining by flow cytometry relative to control; format: functional; summary of the method: as §2
[23] = tested on: Trichomonas vaginalis; assay: Cell cycle arrest in Trichomonas vaginalis TV-VP60 assessed as accumulation at G1 phase at 250 uM after 6 hrs using Annexin V FITC and propidium iodide staining by flow cytometry relative to control; format: functional; summary of the method: as §2
[24] = tested on: Trichomonas vaginalis; assay: Induction of vacuolization formation in Trichomonas vaginalis TV-VP60 at 250 uM after 6 to 24 hrs by flow cytometry; format: functional, organism-based; summary of the method: as §3
[25] = tested on: Trichomonas vaginalis; assay: Induction of striking morphological alteration in Trichomonas vaginalis TV-VP60 assessed as loss of original shape of parasites with some fissures on the surface at 250 uM after 6 hrs by scanning electron microscopic analysis; format: functional, organism-based; summary of the method: as §1
[26] = tested on: Trichomonas vaginalis; assay: Induction of striking morphological alteration in Trichomonas vaginalis TV-VP60 assessed as abnormal shape of nucleus at 250 uM after 24 hrs by transmission electron microscopic analysis; format: functional, organism-based
[27] = tested on: Trichomonas vaginalis; assay: Induction of striking morphological alteration in Trichomonas vaginalis TV-VP60 assessed as change in intracellular localization of hydrogenosomes at 250 uM after 6 to 24 hrs by transmission electron microscopic analysis; format: functional, organism-based
[28] = tested on: Trichomonas vaginalis; assay: Induction of striking morphological alteration in Trichomonas vaginalis TV-VP60 assessed as striate vacuolization close to nucleus at 250 uM after 24 hrs by transmission electron microscopic analysis; format: functional, organism-based
[29] = tested on: Trichomonas vaginalis; assay: Cell cycle arrest in Trichomonas vaginalis TV-VP60 assessed as accumulation at G1 phase at 250 uM after 24 hrs using Annexin V FITC and propidium iodide staining by flow cytometry relative to control; format: functional; summary of the method: as §2
[30] = tested on: Trichomonas vaginalis; assay: Induction of apoptosis in Trichomonas vaginalis TV-VP60 assessed as DNA fragmentation at 250 uM after 6 to 24 hrs by agarose gel electrophoresis; format: functional, organism-based
Summary of the method: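 Genomic DNA from TV-VP60 trophozoites treated with 250 µM for 6 h and 24 h was analysed by electrophoresis alongside untreated parasites.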

[31] = tested on: Trichomonas vaginalis; assay: Growth inhibition of Trichomonas vaginalis TV-VP60 at 250 uM treated followed by washout measured after 48 hrs growth period; format: functional, organism-based; summary of the method: as §4
[32] = tested on: Trichomonas vaginalis; assay: Cytotoxicity against Trichomonas vaginalis TV-VP60 at 2.5 uM to 1 mM after 24 hrs by trypan blue exclusion assay; format: functional, organism-based
Summary of the method: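 Dose-response run on 5.0 × 10^5 TV-VP60 trophozoites/mL (fresh clinical isolate), concentrations 2.5 to 1000 µM, 24 h exposure, viable trophozoites counted. Vehicle control included; metronidazole 50 µM used as positive control.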

[33] = tested on: Trichomonas vaginalis; assay: Cytotoxicity against Trichomonas vaginalis TV-VP60 at 50 uM after 24 hrs by trypan blue exclusion assay; format: functional

Compound: COc1c2c(cc3c1C(=O)O[C@H]1[C@@H]3[C@H]3C(=C[C@@H]1O)CCN3C)OCO2 [CANDIMINE]
- Activity [1]: Active
- Activity [2]: tde
- growth inhibition (GI) [3]: Active
- Activity [4]: 19.49%
- Activity [5]: inactive
- Activity [6]: inactive
- Activity [7]: inactive
- Activity [8]: inactive
- Activity [9]: Active
- Activity [10]: inactive
- Activity [11]: inactive
- Activity [12]: Active
- Activity [13]: Active
- Activity [14]: 44.2%
- Activity [15]: inactive
- growth inhibition (GI) [16]: inactive
- Activity [17]: Active
- Activity [18]: Active
- growth inhibition (GI) [19]: Active
- Activity [20]: Active
- Activity [21]: 19.89%
- Activity [22]: 58.97%
- Activity [23]: 34.39%
- Activity [24]: Active
- Activity [25]: Active
- Activity [26]: Active
- Activity [27]: Active
- Activity [28]: Active
- Activity [29]: 22.66%
- Activity [30]: inactive
- growth inhibition (GI) [31]: inactive
- Activity [32]: Active

Compound: Cc1ncc([N+](=O)[O-])n1CCO [METRONIDAZOLE]
- Activity [33]: 100%
